Assay results taken from PubChem BioAssay AID488782 (The Scripps Research Institute Molecular Screening Center, 2010).
Activity calls are given as the source filed them.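 How the source made its calls: active means concentration giving half-maximal inhibition of the luciferase signal, from the fitted curve, at 5 µM or lower; inactive means half-inhibition concentration above 5 µM.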

Biological target: Nuclear receptor subfamily 5 group A member 2 (Homo sapiens) (UniProt O00482)
Experiment: LRH1 inhibitors, concentration-response, dose response, cell-based, HEK293T, Cyp19 aromatase-luciferase, luminescence, powder samples (AID 488782)
Conditions: HEK293T LRH1 Cyp19-luciferase reporter, 20 h
Outline: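 assay system = HEK293T cells carrying LRH1 plus Cyp19-luciferase reporter | compound = Nine-point dilution series, highest nominal concentration 10 µM | schedule = bulk transfection 24 h before replating, compound exposure 20 h | signal = luciferase luminescence | measure = IC50 from sigmoidal fit of DMSO-normalized inhibition | benchmarks = DMSO-treated wells as normalization reference | replicates = triplicate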

Sequence of Nuclear receptor subfamily 5 group A member 2 (Homo sapiens) (O00482 whole entry, looked up): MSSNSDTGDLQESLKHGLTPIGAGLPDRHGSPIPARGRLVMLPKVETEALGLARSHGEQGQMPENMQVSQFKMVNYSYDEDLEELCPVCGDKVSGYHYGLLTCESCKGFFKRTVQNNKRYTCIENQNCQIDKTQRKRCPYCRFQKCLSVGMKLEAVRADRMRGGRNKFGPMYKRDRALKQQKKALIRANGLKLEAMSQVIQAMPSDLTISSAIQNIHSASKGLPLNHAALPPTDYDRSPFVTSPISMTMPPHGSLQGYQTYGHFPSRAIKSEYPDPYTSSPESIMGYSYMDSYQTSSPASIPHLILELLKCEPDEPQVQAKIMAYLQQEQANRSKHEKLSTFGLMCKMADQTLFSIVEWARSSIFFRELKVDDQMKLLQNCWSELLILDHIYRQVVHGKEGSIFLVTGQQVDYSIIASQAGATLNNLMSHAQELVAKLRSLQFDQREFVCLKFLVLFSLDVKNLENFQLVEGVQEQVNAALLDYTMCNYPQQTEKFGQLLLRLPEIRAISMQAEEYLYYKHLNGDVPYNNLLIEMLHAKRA

## CCn1c(=O)cc(N2CCN(c3cccc(Cl)c3)CC2)[nH]c1=O
  IC50: 4200 nM

## O=c1cc(N2CCN(C3CCCCC3)CC2)[nH]c(=O)n1C1CCCCC1
  IC50: 921 nM

## O=c1cc(N2CCN(c3cccc(C(F)(F)F)c3)CC2)[nH]c(=O)n1C1CCCCC1
  IC50: 320 nM

## Cn1c(=O)cc(N2CCN(c3cccc(Cl)c3)CC2)[nH]c1=O
  IC50: 1100 nM

## O=c1cc(N2CCN(c3cccc(Cl)c3)CC2)[nH]c(=O)n1C1CCCCC1
  IC50: 3700 nM

## O=c1cc(N2CCN(c3cccc(Cl)n3)CC2)[nH]c(=O)n1C1CCCCC1
  IC50: 538 nM

## CC(C)Cn1c(=O)cc(N2CCN(c3cccc(C(F)(F)F)c3)CC2)[nH]c1=O
  IC50: 110 nM

## C=CCn1c(=O)cc(N2CCN(c3cccc(C(F)(F)F)c3)CC2)[nH]c1=O
  IC50: 570 nM

## O=c1cc(N2CCN(c3ccccc3)CC2)[nH]c(=O)n1C1CCCCC1
  IC50: 2600 nM

## O=c1cc(N2CCN(Cc3ccc(Cl)cc3)CC2)[nH]c(=O)n1C1CCCCC1
At 10 µM (top of the series)
  fold change, lower = inhibition: inactive

## CCn1c(=O)cc(N2CCN(c3cccc(C(F)(F)F)c3)CC2)[nH]c1=O
  IC50: 1000 nM

## O=c1cc(N2CCN(c3cccc(Cl)c3Cl)CC2)[nH]c(=O)n1C1CCCCC1
  IC50: 430 nM

## O=c1cc(N2CCN(c3nc(-c4ccccc4)ns3)CC2)[nH]c(=O)n1C1CCCCC1
  IC50: 4800 nM

## O=c1cc(N2CCN(c3ccnc4cc(Cl)ccc34)CC2)[nH]c(=O)n1C1CCCCC1
  IC50: 4000 nM
